# Results from ChEMBL document CHEMBL1132987, “Phosphorylated morpholine acetal human neurokinin-1 receptor antagonists as water-soluble prodrugs” (J Med Chem, 2000).
# Columns and labels:
# Mustela putorius furo [1] = assay: inhibitory dose was determined after intravenous administration of the compound.; type: functional
# Mustela putorius furo [2] = assay: (§1) Dose dependent reduction in cisplatin-induced retching in ferrets at 0.1 mg/kg iv dose; type: functional
# In short: (§2)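 Ferrets were pretreated intravenously at 0.1, 0.3 or 1.0 mg/kg, then given cisplatin at 10 mg/kg iv. Retches and vomits were counted over a 4 h observation period and reported as mean counts, with n = 4 per group. Vehicle-pretreated controls (n = 4-6) were run alongside.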
# Mustela putorius furo [3] = assay: (§3) Dose dependent reduction in cisplatin-induced retching in ferrets at 0.3 mg/kg iv dose; type: functional; in short: as §2
# Mustela putorius furo [4] = assay: (§4) Dose dependent reduction in cisplatin-induced retching in ferrets at 1.0 mg/kg iv dose; type: functional; in short: as §2
# Mustela putorius furo [5] = assay: (§5) Dose-dependent reduction in cisplatin-induced vomiting in ferrets at 0.1 mg/kg iv dose; type: functional; in short: as §2
# Mustela putorius furo [6] = assay: (§6) Dose-dependent reduction in cisplatin-induced vomiting in ferrets at 0.3 mg/kg iv dose; type: functional; in short: as §2
# Mustela putorius furo [7] = assay: (§7) Dose-dependent reduction in cisplatin-induced vomiting in ferrets at 1.0 mg/kg iv dose; type: functional; in short: as §2
# Cavia porcellus [8] = assay: Inhibitory dose (ID50) was determined after intravenous administration followed by resiniferatoxin (RTX) challenge 1 hour before; type: functional; details: read-out: ID50 (the source's name)
# In short: (§8)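 Guinea pigs received the compound orally or intravenously at either 1 h or 24 h before a systemic resiniferatoxin challenge, each line matching its own route and interval. The challenge induces SP-mediated systemic vascular leakage. ID50 (mg/kg) was derived from dose-response data using 2-11 animals per data point.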
# Cavia porcellus [9] = assay: Inhibitory dose (ID50) was determined after oral administration followed by resiniferatoxin (RTX) challenge 1 hour; type: functional; details: read-out: ID50 (the source's name); in short: as §8
# Cavia porcellus [10] = assay: Inhibitory dose (ID50) was determined after oral administration followed by resiniferatoxin (RTX) challenge 24 hour before; type: functional; details: read-out: ID50 (the source's name); in short: as §8
# [11] = Area under curve was determined after intravenous administration of compound as Bis(N-methyl-D-glucamine) salt in rat at a dose 1 mg/kg; type: ADME, organism-based; set-up: dose 1 mg/kg, route intravenous; details: in vivo
# In short: (§9)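 The phosphate prodrug, as its bis(N-methyl-D-glucamine) salt, was dosed intravenously to rats (1, 8, 25 mg/kg) and dogs (0.5, 2, 32 mg/kg). The reported AUC is of the released parent antagonist in plasma, given as an average. Plasma prodrug and parent were followed by HPLC-MS/MS.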
# [12] = Area under curve was determined after intravenous administration of compound as Bis(N-methyl-D-glucamine) salt in rat at a dose 8 mg/kg; type: ADME, organism-based; set-up: dose 8 mg/kg, route intravenous; details: in vivo; in short: as §9
# [13] = Area under curve (AUC) was determined after intravenous administration in dog at a dose of 0.5 mg/kg; type: ADME, organism-based, Canis lupus familiaris; set-up: dose 0.5 mg/kg, route intravenous; details: in vivo
# In short: (§10)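 The parent antagonist was given intravenously to rats (0.2, 2 and 5 mg/kg) or dogs. AUC of the parent was taken from plasma concentration–time data, and values are averages. Plasma levels were measured by HPLC-MS/MS.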
# [14] = Area under curve (AUC) was determined after intravenous administration in dog at a dose of 2 mg/kg; type: ADME, organism-based, Canis lupus familiaris; set-up: dose 2 mg/kg, route intravenous; details: in vivo; in short: as §10
# [15] = Area under curve (AUC) was determined after intravenous administration in rat at a dose of 2 mg/kg; type: ADME, organism-based; set-up: dose 2 mg/kg, route intravenous; details: in vivo; in short: as §10
# [16] = Area under curve (AUC) was determined after intravenous administration in rat at a dose of 5 mg/kg; type: ADME, organism-based; set-up: dose 5 mg/kg, route intravenous; details: in vivo; in short: as §10
# [17] = Area under curve (AUC) was determined after intravenous administration of compound as Bis(N-methyl-D-glucamine) salt in dog at a dose of 0.5 mg/Kg; type: ADME, organism-based, Canis lupus familiaris; details: in vivo; in short: as §9
# [18] = Area under curve (AUC) was determined after intravenous administration of compound as Bis(N-methyl-D-glucamine) salt in dog at a dose of 2 mg/Kg; type: ADME, organism-based, Canis lupus familiaris; details: in vivo; in short: as §9
# [19] = Area under curve (AUC) was determined after intravenous administration of compound as Bis(N-methyl-D-glucamine) salt in dog at a dose of 32 mg/Kg; type: ADME, organism-based, Canis lupus familiaris; details: in vivo; in short: as §9
# [20] = Area under curve (AUC) was determined after intravenous administration of compound as Bis(N-methyl-D-glucamine) salt in rat at a dose 25 mg/Kg; type: ADME, organism-based; details: in vivo; in short: as §9
# Mustela putorius furo [21] = assay: as §1; type: functional; remark: listed apart in the source
# Mustela putorius furo [22] = assay: as §3; type: functional; remark: listed apart in the source
# Mustela putorius furo [23] = assay: as §4; type: functional; remark: listed apart in the source
# Mustela putorius furo [24] = assay: as §5; type: functional; remark: listed apart in the source
# Mustela putorius furo [25] = assay: as §6; type: functional; remark: listed apart in the source
# Mustela putorius furo [26] = assay: as §7; type: functional; remark: listed apart in the source
# Cavia porcellus [27] = assay: Dose (ID50) for inhibition of SP-mediated vascular leakage was determined after intravenous administration followed by resiniferatoxin (RTX) challenge 1 hour before; type: functional; details: read-out: ID50 (the source's name); in short: as §8
# Cavia porcellus [28] = assay: Dose (ID50) for inhibition of SP-mediated vascular leakage was determined after intravenous administration followed by resiniferatoxin (RTX) challenge 24 hour before; type: functional; details: read-out: ID50 (the source's name)
# Cavia porcellus [29] = assay: Dose (ID50) for inhibition of SP-mediated vascular leakage was determined after oral administration followed by resiniferatoxin (RTX) challenge 1 hour; type: functional; details: read-out: ID50 (the source's name); in short: as §8
compound,measurement,setting,value
CNC[C@H](O)[C@@H](O)[C@H](O)[C@H](O)CO.C[C@@H](O[C@H]1OCCN(Cc2nc(O)n(P(=O)(O)O)n2)[C@H]1c1ccc(F)cc1)c1cc(C(F)(F)F)cc(C(F)(F)F)c1,ID90,Mustela putorius furo [1],0.8 mg/kg
same,Incidence_count,Mustela putorius furo [2],115
same,Incidence_count,Mustela putorius furo [3],26
same,Incidence_count,Mustela putorius furo [4],2
same,Incidence_count,Mustela putorius furo [5],16
same,Incidence_count,Mustela putorius furo [6],4
same,Incidence_count,Mustela putorius furo [7],1
same,ED50,Cavia porcellus [8],0.006 mg/kg
same,ED50,Cavia porcellus [9],0.016 mg/kg
same,ED50,Cavia porcellus [10],0.9 mg/kg
C[C@@H](O[C@H]1OCCN(Cc2n[nH]c(=O)[nH]2)[C@H]1c1ccc(F)cc1)c1cc(C(F)(F)F)cc(C(F)(F)F)c1 [APREPITANT],AUC,[11],570 ng·h/mL
same,AUC,[12],6300 ng·h/mL
same,AUC,[13],3800 ng·h/mL
same,AUC,[14],38000 ng·h/mL
same,AUC,[15],2700 ng·h/mL
same,AUC,[16],6400 ng·h/mL
same,AUC,[17],1100 ng·h/mL
same,AUC,[18],8900 ng·h/mL
same,AUC,[19],370000 ng·h/mL
same,AUC,[20],22000 ng·h/mL
same,ID90,Mustela putorius furo [1],0.3 mg/kg
same,Incidence_count,Mustela putorius furo [21],90
same,Incidence_count,Mustela putorius furo [22],5
same,Incidence_count,Mustela putorius furo [23],0
same,Incidence_count,Mustela putorius furo [24],13
same,Incidence_count,Mustela putorius furo [25],1
same,Incidence_count,Mustela putorius furo [26],0
same,ED50,Cavia porcellus [27],0.002 mg/kg
same,ED50,Cavia porcellus [28],0.5 mg/kg
same,ED50,Cavia porcellus [29],0.012 mg/kg
